Converted amounts (≈) assume the structure as drawn.
How the values were obtained:
Assay type in all cases: functional
Pseudomonas aeruginosa [1] = experiment: Antimicrobial activity against Pseudomonas aeruginosa isolate PA-SD2 harboring blaVIM-1 gene by Etest method
Pseudomonas aeruginosa [2] = experiment: Antimicrobial activity against Pseudomonas aeruginosa isolate PA-SL2 harboring blaVIM-13 gene by Etest method
Pseudomonas aeruginosa [3] = experiment: Antimicrobial activity against Pseudomonas aeruginosa PAO1 harboring pUCP carrying VIM-1 gene by Etest method
Outline: (§1)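 Etest MICs of piperacillin, piperacillin-tazobactam, ceftazidime, cefepime, cefotaxime, aztreonam, imipenem and meropenem, run per manufacturer's recommendations. Strains were E. coli XL1-Blue or P. aeruginosa PAO1 carrying pUCP24-derived plasmids with blaVIM-1 or blaVIM-13 (cloned by EcoRI) inserted in the lacZ-promoter orientation. E. coli transformants were selected on 10 μg/ml gentamicin MacConkey agar; PAO1 electroporants were selected on 50 μg/ml gentamicin LB agar.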

Pseudomonas aeruginosa [4] = experiment: Antimicrobial activity against Pseudomonas aeruginosa PAO1 harboring pUCP carrying VIM-13 gene by Etest method; outline: as §1
Pseudomonas aeruginosa [5] = experiment: Antimicrobial activity against Pseudomonas aeruginosa PAO1 by Etest method
Escherichia coli [6] = experiment: Antimicrobial activity against Escherichia coli XL1-Blue harboring pUCP carrying VIM-1 gene by Etest method; outline: as §1
Escherichia coli [7] = experiment: Antimicrobial activity against Escherichia coli XL1-Blue harboring pUCP carrying VIM-13 gene by Etest method; outline: as §1
Escherichia coli [8] = experiment: Antimicrobial activity against Escherichia coli XL1-Blue by Etest method
Pseudomonas aeruginosa [9] = experiment: Antimicrobial activity against Pseudomonas aeruginosa isolate PA-SD2 harboring blaVIM-1 gene by Etest method in presence of Tazobactam
Pseudomonas aeruginosa [10] = experiment: Antimicrobial activity against Pseudomonas aeruginosa isolate PA-SL2 harboring blaVIM-13 gene by Etest method in presence of Tazobactam
Pseudomonas aeruginosa [11] = experiment: Antimicrobial activity against Pseudomonas aeruginosa PAO1 harboring pUCP carrying VIM-1 gene by Etest method in presence of Tazobactam
Pseudomonas aeruginosa [12] = experiment: Antimicrobial activity against Pseudomonas aeruginosa PAO1 harboring pUCP carrying VIM-13 gene by Etest method in presence of Tazobactam
Pseudomonas aeruginosa [13] = experiment: Antimicrobial activity against Pseudomonas aeruginosa PAO1 by Etest method in presence of Tazobactam
Outline: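 Etest MICs of piperacillin-tazobactam for P. aeruginosa PAO1 electroporated with pUCP24 carrying cloned blaVIM-1 or blaVIM-13, with the insert in lacZ promoter orientation. Transformants were selected on 50 μg/ml gentamicin LB agar. Testing followed the manufacturer's recommendations, with CLSI breakpoints.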

Escherichia coli [14] = experiment: Antimicrobial activity against Escherichia coli XL1-Blue harboring pUCP carrying VIM-1 gene by Etest method in presence of Tazobactam; outline: as §1
Escherichia coli [15] = experiment: Antimicrobial activity against Escherichia coli XL1-Blue harboring pUCP carrying VIM-13 gene by Etest method in presence of Tazobactam
Outline: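 blaVIM-13 was PCR-amplified, passed through pGEM-T, and moved as an EcoRI fragment into pUCP24, with the insert oriented with the lacZ promoter (checked by PCR and sequencing). It was transformed into CaCl2-competent E. coli XL1-Blue and selected on MacConkey agar with 10 μg/ml gentamicin. Piperacillin-tazobactam MIC was read by Etest strip.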

Escherichia coli [16] = experiment: Antimicrobial activity against Escherichia coli XL1-Blue by Etest method in presence of Tazobactam

SMILES: CCN1CCN(C(=O)N[C@@H](C(=O)N[C@@H]2C(=O)N3[C@@H]2SC(C)(C)[C@@H]3C(=O)O)c2ccccc2)C(=O)C1=O [PIPERACILLIN]
- MIC (Pseudomonas aeruginosa [1]): > 256 µg/mL
- MIC (Pseudomonas aeruginosa [2]): > 256 µg/mL
- MIC (Pseudomonas aeruginosa [3]): 64 µg/mL (≈ 124 µM)
- MIC (Pseudomonas aeruginosa [4]): 192 µg/mL (≈ 371 µM)
- MIC (Pseudomonas aeruginosa [5]): 3 µg/mL (≈ 5.8 µM)
- MIC (Escherichia coli [6]): 6 µg/mL (≈ 11.6 µM)
- MIC (Escherichia coli [7]): 8 µg/mL (≈ 15.5 µM)
- MIC (Escherichia coli [8]): 1.5 µg/mL (≈ 2.9 µM)
- MIC (Pseudomonas aeruginosa [9]): > 256 µg/mL
- MIC (Pseudomonas aeruginosa [10]): > 256 µg/mL
- MIC (Pseudomonas aeruginosa [11]): 48 µg/mL
- MIC (Pseudomonas aeruginosa [12]): 192 µg/mL
- MIC (Pseudomonas aeruginosa [13]): 3 µg/mL
- MIC (Escherichia coli [14]): 6 µg/mL
- MIC (Escherichia coli [15]): 8 µg/mL
- MIC (Escherichia coli [16]): 1 µg/mL
